Reference: ChEMBL document CHEMBL1145814, “Antiretroviral activity of semisynthetic derivatives of glycopeptide antibiotics” (J Med Chem, 2003)
In brackets after ≈: the same amount, converted by molar mass.

Columns and labels:
[1] = system: Human immunodeficiency virus 2; test: Concentration required to protect human T-lymphocytic cells against the cytopathogenicity of HIV-2; format: functional, organism-based; conditions: Human immunodeficiency virus 2
L1210 = test: Inhibitory concentration of compound against proliferation of murine lukemia cells L1210 was determined; format: functional, cell-based; conditions: Mus musculus
How it was run: (§1)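 (5–7.5) × 10^4 cells per well were incubated with test compound at 37 °C in a humidified CO2 atmosphere. L1210 murine leukemia cells grew for 48 h, and CEM and Molt4/clone 8 human lymphocytes grew for 72 h. Cells were then counted with a Coulter counter. IC50 is the concentration inhibiting proliferation by 50%.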

[2] = system: Human immunodeficiency virus 1; test: Effective concentration of compound required to protect human T-lymphocytic cells against the cytopathogenicity of HIV-1; format: functional, organism-based; conditions: Human immunodeficiency virus 1
MOLT-4 = test: Inhibitory concentration of compound against proliferation of human T-lymphocytic cells MOLT-4/C8 was determined; format: functional, cell-based; how it was run: as §1
CCRF-CEM = test: Inhibitory concentration against proliferation of human T-lymphocytic (CEM) cells; format: functional, cell-based; conditions: Homo sapiens, CCRF-CEM; how it was run: as §1
Mus musculus [3] = species: Mus musculus; test: Minimal inhibitory concentration required to cause a microscopic detectable alteration of C3H/3T3 embryo murine fibroblast cell morphology; format: functional
How it was run: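 Uninfected C3H/3T3 murine embryo fibroblast cultures were exposed to test compound and checked microscopically for changes in cell morphology. The MIC is the concentration causing a microscopically detectable alteration of morphology.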

Mus musculus [4] = species: Mus musculus; test: Effective concentration of compound required to protect C3H/3T3 embryo murine fibroblasts against the MSV induced transformation; format: functional, organism-based; conditions: Mus musculus, C3H/3T3
How it was run: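 Monolayer murine embryo fibroblast C3H/3T3 cultures were infected with Moloney murine sarcoma virus at 75 focus-forming units and cultured with test compound. Transformation was examined microscopically on day 6 postinfection. EC50 is the concentration protecting cells against MSV-induced transformation by 50%.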

SMILES	EC50 [1] [µM]	IC50 (L1210) [µM]	EC50 [2] [µM]	IC50 (MOLT-4) [µM]	IC50 (CCRF-CEM) [µM]	MIC (Mus musculus [3]) [µM]	EC50 (Mus musculus [4]) [µM]
NCCCCCCNC(=O)[C@@H]1NC(=O)C2NC(=O)C(NC(=O)C3NC(=O)C4NC(=O)C(Cc5ccc(c(Cl)c5)Oc5cc3cc(c5O)Oc3ccc(cc3Cl)C2O)NC(=O)C(N)c2ccc(O)c(c2)Oc2cc(O)cc4c2)c2ccc(O)c(c2)-c2c(O)cc(O)cc21 (some centres not stated)	17	> 500	15	> 500	> 500	20 (≈ 25.9 µg/mL)	> 4
COC(=O)[C@@H]1NC(=O)C2NC(=O)C(NC(=O)C3NC(=O)C4NC(=O)C(Cc5ccc(c(Cl)c5)Oc5cc3cc(c5O)Oc3ccc(cc3Cl)C2O)NC(=O)C(N)c2ccc(O)c(c2)Oc2cc(O)cc4c2)c2ccc(O)c(c2)-c2c(O)cc(O)cc21 (some centres not stated)	15	364	9.5	> 500	248	> 100	12
CNC1C(=O)NC2Cc3ccc(cc3)Oc3cc4cc(c3OC3OC(C(=O)O)C(O)C(O)C3N)Oc3ccc(cc3Cl)C(O)C3NC(=O)C(NC(=O)C4NC(=O)C(NC2=O)c2cc(cc(O)c2Cl)Oc2cc1ccc2O)c1ccc(O)c(c1)-c1c(O)cc(O)cc1[C@H](C(=O)O)NC3=O (some centres not stated)	> 250	> 500	115	> 500	> 500	> 100	> 100
O=C1NC2C(=O)NC3C(=O)NC4C(=O)NC(C(=O)N[C@@H](C(=O)O)c5cc(O)cc(O)c5-c5cc4ccc5O)C(O)c4ccc(c(Cl)c4)Oc4cc3cc(c4O)Oc3ccc(cc3Cl)CC1NC(=O)C(NC(=O)C13CC4CC(CC(C4)C1)C3)c1ccc(O)c(c1)Oc1cc(O)cc2c1 (some centres not stated)	4	33	10	39	83	100 (≈ 136 µg/mL)	11
CCCCc1ccc(CNCc2c(O)cc3c(c2O)-c2cc(ccc2O)C2NC(=O)C4NC(=O)C5NC(=O)C(Cc6ccc(c(Cl)c6)Oc6cc4cc(c6O)Oc4ccc(cc4Cl)C(O)C(NC2=O)C(=O)N[C@H]3C(=O)NC)NC(=O)C(N)c2ccc(O)c(c2)Oc2cc(O)cc5c2)cc1 (some centres not stated)	12	> 100	9.7	> 100	> 100	20 (≈ 27.7 µg/mL)	> 4
CN[C@H](CC(C)C)C(=O)N[C@H]1C(=O)N[C@@H](CC(N)=O)C(=O)N[C@H]2C(=O)N[C@H]3C(=O)N[C@H](C(=O)N[C@H](C(=O)O)c4cc(O)cc(O)c4-c4cc3ccc4O)[C@H](O)c3ccc(c(Cl)c3)Oc3cc2cc(c3O[C@@H]2O[C@H](CO)[C@@H](O)[C@H](O)[C@H]2O[C@H]2C[C@](C)(N)[C@H](O)[C@H](C)O2)Oc2ccc(cc2Cl)[C@H]1O [VANCOMYCIN]	> 250	> 500	> 250	> 500	> 500	> 100	> 100

Second part, led by results:

EC50 [1] [µM]	IC50 (L1210) [µM]	EC50 [2] [µM]	IC50 (MOLT-4) [µM]	IC50 (CCRF-CEM) [µM]	SMILES	MIC (Mus musculus [3]) [µM]	EC50 (Mus musculus [4]) [µM]
> 50	136	22	72	106	CN[C@H](CC(C)C)C(=O)N[C@H]1C(=O)N[C@@H](CC(N)=O)C(=O)N[C@H]2C(=O)N[C@H]3C(=O)N[C@H](C(=O)N[C@H](C(=O)O)c4cc(O)c(CNCc5ccc(-c6ccc(Cl)cc6)cc5)c(O)c4-c4cc3ccc4O)[C@H](O[C@H]3C[C@](C)(N)[C@@H](O)[C@H](C)O3)c3ccc(cc3)Oc3cc2cc(c3O[C@@H]2O[C@H](CO)[C@@H](O)[C@H](O)[C@H]2O[C@H]2C[C@](C)(N)[C@@H](O)[C@H](C)O2)Oc2ccc(cc2Cl)[C@H]1O	> 20	> 4
> 10	41	> 10	34	35	CN[C@H](CC(C)C)C(=O)N[C@H]1C(=O)N[C@@H](CC(N)=O)C(=O)N[C@H]2C(=O)N[C@H]3C(=O)N[C@H](C(=O)N[C@H](C(=O)NCc4ccc(-c5ccccc5)cc4)c4cc(O)cc(O)c4-c4cc3ccc4O)[C@H](O[C@H]3C[C@](C)(N)[C@@H](O)[C@H](C)O3)c3ccc(cc3)Oc3cc2cc(c3O[C@@H]2O[C@H](CO)[C@@H](O)[C@H](O)[C@H]2O[C@H]2C[C@](C)(N)[C@@H](O)[C@H](C)O2)Oc2ccc(cc2Cl)[C@H]1O	4 (≈ 6.89 µg/mL)	> 0.8
190	> 500	80	> 500	> 500	CNC(=O)[C@@H]1NC(=O)C2NC(=O)C(NC(=O)C3NC(=O)C4NC(=O)C(NC(=O)C(N)c5ccc(O)c(c5)Oc5cc(O)cc4c5)C(O)c4ccc(c(Cl)c4)Oc4cc3cc(c4O[C@@H]3O[C@@H](CO)[C@@H](O)[C@H](O)[C@@H]3NC(=O)CCCCCCC(C)C)Oc3ccc(cc3Cl)C2O[C@@H]2O[C@@H](CO)[C@@H](O)[C@H](O)[C@@H]2NC(C)=O)c2ccc(O)c(c2)-c2c(O[C@H]3O[C@H](CO)[C@@H](O)[C@@H](O)[C@@H]3O)cc(O)cc21 (some centres not stated)	> 100	75
100	> 500	17	> 500	> 500	CC(=O)N[C@@H]1[C@H](OC2c3ccc(c(Cl)c3)Oc3cc4cc(c3O[C@@H]3O[C@@H](CO)[C@@H](O)[C@H](O)[C@@H]3NC(=O)CCCCCCC(C)C)Oc3ccc(cc3Cl)C(O)C3NC(=O)C(N)c5ccc(O)c(c5)Oc5cc(O)cc(c5)C(NC3=O)C(=O)NC4C(=O)NC3C(=O)NC2C(=O)N[C@@H](C(=O)O)c2cc(O)cc(O[C@H]4O[C@H](CO)[C@@H](O)[C@@H](O)[C@@H]4O)c2-c2cc3ccc2O)O[C@@H](CO)[C@@H](O)[C@@H]1O (some centres not stated)	> 100	> 100
3.5	84	4	> 100	> 100	CNC(=O)[C@@H]1NC(=O)C2NC(=O)C(NC(=O)C3NC(=O)C(CC(N)=O)NC(=O)C(NC(=O)C(CC(C)C)N(C)C(=O)OC(C)(C)C)C(O)c4ccc(c(Cl)c4)Oc4cc3cc(c4O)Oc3ccc(cc3)C2O)c2ccc(O)c(c2)-c2c1cc(O)c(CN1CCN(Cc3ccc(-c4ccccc4)cc3)CC1)c2O (some centres not stated)	20 (≈ 29.7 µg/mL)	> 4
